{"source": "ChEMBL document CHEMBL1123956", "about": "“Nitrosoureido nucleosides as potential inhibitors of nucleotide biosynthesis” (J Med Chem, 1988)", "key": {"[1]": {"test": "(§1) Half life was measured at pH 7", "type": "ADME", "procedure,_shortened": "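Stability in pH 7 buffer, followed by HPLC; reported as half-life. The method is taken from an earlier paper.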"}, "HEp-2": {"test_system": "HEp-2", "test": "Inhibition of colony formation of H.Ep-2 cells", "type": "functional, cell-based", "conditions": "Homo sapiens, read-out: I50", "procedure,_shortened": "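H.Ep.-2 cells exposed to drug over a 12-day period. Colony formation was scored against untreated controls, and I50 was taken as the concentration giving 50% inhibition.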"}, "L1210 [2]": {"test_system": "L1210", "test": "Inhibition of proliferation of L1210 cells", "type": "functional, cell-based", "conditions": "Mus musculus, read-out: I50", "procedure,_shortened": "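L1210 cells in suspension culture with drug for 48 h. I50 was the concentration giving 50% inhibition of proliferation relative to controls.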"}, "Mus musculus": {"test_system": "Mus musculus", "test": "Percent increase in life span of p388 leukemia induced mice was determined at a dose of 200 mg/kg upon ip administration on days 1-5", "type": "functional", "conditions": "route intraperitoneal", "procedure,_shortened": "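Mice implanted with 10⁶ P388 leukemia cells were dosed intraperitoneally once daily on days 1-5 after implant. Activity is expressed as % increase in life span, and 30-day survivors were recorded.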"}, "[3]": {"test": "as §1", "type": "ADME", "procedure,_shortened": "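Stability in pH 7 buffer, with decomposition followed by HPLC and the half-life taken from it.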", "remark": "listed apart in the source"}, "L1210 [4]": {"test_system": "L1210", "test": "Number of cells present measured with the Coulter counter at 100 uM conc.", "type": "functional, Mus musculus", "procedure,_shortened": "(§2)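 L1210 suspension cultures with agent for 30 min or 18 h, then a further 4 h with radiolabelled precursor. Cells were counted by Coulter counter and expressed as R, the count relative to the initial cell number (R = 1.0). R < 1.0 means a fall below the starting number; R > 1.0 means proliferation.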"}, "L1210 [5]": {"test_system": "L1210", "test": "Number of cells present measured with the Coulter counter at 25 uM conc.", "type": "functional, Mus musculus", "procedure,_shortened": "as §2"}, "L1210 [6]": {"test_system": "L1210", "test": "Number of cells present measured with the Coulter counter at 50 uM conc.", "type": "functional, Mus musculus", "procedure,_shortened": "as §2"}, "L1210 [7]": {"test_system": "L1210", "test": "Size distribution of cells at 100 uM conc.", "type": "functional, Mus musculus", "procedure,_shortened": "(§3)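 L1210 suspension cultures with agent for 30 min or 18 h, then a 4-h labelling period. Size distribution was measured on a Model ZH Coulter Counter. The value is the instrument setting at the peak of cell size; higher settings mean larger cells.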"}, "L1210 [8]": {"test_system": "L1210", "test": "Size distribution of cells at 25 uM conc.", "type": "functional, Mus musculus", "procedure,_shortened": "as §3"}, "L1210 [9]": {"test_system": "L1210", "test": "Size distribution of cells at 50 uM conc.", "type": "functional, Mus musculus", "procedure,_shortened": "as §3"}, "L1210 [10]": {"test_system": "L1210", "test": "percent synthesis of DNA in L1210 cells when incubated with the compound for 30 min using […] as radioligand at 50 uM conc.", "type": "functional, Mus musculus", "procedure,_shortened": "(§4)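 DNA synthesis in L1210 suspension cultures preincubated with agent for 30 min or 18 h. [3H]dThd was then added to the medium, and incorporation into DNA was sampled at 1-h intervals over 4 h. Values are for the 4-h labelling period, as % of untreated control.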"}, "L1210 [11]": {"test_system": "L1210", "test": "percent synthesis of DNA in L1210 cells when incubated with the compound for 18 h using […] as radioligand at 25 uM conc.", "type": "functional, Mus musculus", "procedure,_shortened": "as §4"}, "L1210 [12]": {"test_system": "L1210", "test": "percent synthesis of DNA in L1210 cells when incubated with the compound for 18 h using […] as radioligand at 50 uM conc.", "type": "functional, Mus musculus", "procedure,_shortened": "as §4"}, "L1210 [13]": {"test_system": "L1210", "test": "percent synthesis of DNA in L1210 cells when incubated with the compound for 30 min using […] as radioligand at 100 uM conc.", "type": "functional, Mus musculus", "procedure,_shortened": "as §4"}, "L1210 [14]": {"test_system": "L1210", "test": "percent synthesis of protein in L1210 cells when incubated with the compound for 18 h uusing [3H]L-Leu as radioligand at 50 uM conc.", "type": "functional, Mus musculus", "procedure,_shortened": "(§5)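 Protein synthesis in L1210 suspension cultures preincubated with agent for 30 min or 18 h. [4,5-3H]-L-leucine was then added, and incorporation into protein was sampled hourly over 4 h. Values are 4-h incorporation as % of untreated control.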"}, "L1210 [15]": {"test_system": "L1210", "test": "percent synthesis of protein in L1210 cells when incubated with the compound for 30 min using [3H]L-Leu as radioligand at 50 uM conc.", "type": "functional, Mus musculus", "procedure,_shortened": "as §5"}, "L1210 [16]": {"test_system": "L1210", "test": "percent synthesis of RNA in L1210 cells when incubated with compound for 18 hr using […] as radioligand at 25 uM conc.", "type": "functional, Mus musculus", "procedure,_shortened": "(§6)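 RNA synthesis in L1210 suspension cultures preincubated with agent for 30 min or 18 h. [5-3H]Urd was then added, and incorporation into RNA was sampled hourly over 4 h. Values are 4-h incorporation as % of untreated control.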"}, "L1210 [17]": {"test_system": "L1210", "test": "percent synthesis of RNA in L1210 cells when incubated with compound for 18 hr using […] as radioligand at 50 uM conc.", "type": "functional, Mus musculus", "procedure,_shortened": "as §6"}, "L1210 [18]": {"test_system": "L1210", "test": "percent synthesis of RNA in L1210 cells when incubated with compound for 30 min using […] as radioligand at 100 uM conc.", "type": "functional, Mus musculus", "procedure,_shortened": "as §6"}, "L1210 [19]": {"test_system": "L1210", "test": "percent synthesis of RNA in L1210 cells when incubated with compound for 30 min using [3H]dThd as radioligand at 50 uM conc.", "type": "functional, Mus musculus", "conditions": "in the assay text read “[5-3H]Urd” for “[3H]dThd”", "procedure,_shortened": "as §6"}}, "note": "Values joined by “and” are separate entries in the source; they are usually repeats but may differ in a detail not shown here. Equal values may be shown once."}
{"smiles": "CCN(N=O)C(=O)NCC1OC(n2cc(C)c(=O)[nH]c2=O)CC1O", "note": "(stereo unspecified)", "values": [{"measurement": "half-life", "setting": "[1]", "result": 1140, "unit": "min"}, {"measurement": "IC50", "setting": "HEp-2", "result": "> 87", "unit": "µM"}, {"measurement": "IC50", "setting": "L1210 [2]", "result": "> 87", "unit": "µM"}, {"measurement": "ILS at 200 mg/kg", "setting": "Mus musculus", "result": 0, "unit": "%"}]}
{"smiles": "Cc1cn(C2CC(O)C(C(=O)Nc3ccc(NC(=O)N(C)N=O)cc3)O2)c(=O)[nH]c1=O", "note": "(stereo unspecified)", "values": [{"measurement": "half-life", "setting": "[1]", "result": 24, "unit": "min"}, {"measurement": "IC50", "setting": "HEp-2", "result": 46, "unit": "µM"}, {"measurement": "IC50", "setting": "L1210 [2]", "result": "> 90", "unit": "µM"}, {"measurement": "ILS at 200 mg/kg", "setting": "Mus musculus", "result": 79, "unit": "%"}]}
{"smiles": "O=NN(CCCl)C(=O)N[C@H]1C(O)O[C@H](CO)[C@@H](O)[C@@H]1O", "note": "(stereo partly specified) [CHLOROZOTOCIN]", "values": [{"measurement": "T1/2", "setting": "[3]", "result": 52.5, "unit": "min"}]}
{"smiles": "O=NN(CCCl)C(=O)NC1CCCCC1", "note": "[LOMUSTINE]", "values": [{"measurement": "Cell no", "setting": "L1210 [4]", "result": "1 and 0.42"}, {"measurement": "Cell no", "setting": "L1210 [5]", "result": "1.02 and 0.48"}, {"measurement": "Cell no", "setting": "L1210 [6]", "result": "1 and 0.53"}, {"measurement": "Cell size", "setting": "L1210 [7]", "result": "65 and 85"}, {"measurement": "Cell size", "setting": "L1210 [8]", "result": "67.5 and 90"}, {"measurement": "Cell size", "setting": "L1210 [9]", "result": "62.5 and 90"}, {"measurement": "Control", "setting": "L1210 [10]", "result": 75, "unit": "%"}, {"measurement": "Control", "setting": "L1210 [11]", "result": "88% and 139%"}, {"measurement": "Control", "setting": "L1210 [12]", "result": 143, "unit": "%"}, {"measurement": "Control", "setting": "L1210 [13]", "result": "46% and 131%"}, {"measurement": "Control", "setting": "L1210 [14]", "result": 584, "unit": "%"}, {"measurement": "Control", "setting": "L1210 [15]", "result": 79, "unit": "%"}, {"measurement": "Control", "setting": "L1210 [16]", "result": "106% and 282%"}, {"measurement": "Control", "setting": "L1210 [17]", "result": 393, "unit": "%"}, {"measurement": "Control", "setting": "L1210 [18]", "result": "101% and 246%"}, {"measurement": "Control", "setting": "L1210 [19]", "result": 121, "unit": "%"}]}
{"smiles": "CN(N=O)C(N)=O", "note": "[N-METHYL-N-NITROSUREA]", "values": [{"measurement": "T1/2", "setting": "[3]", "result": 52.5, "unit": "min"}]}
